Source: ChEMBL document CHEMBL4725346, “Syntheses and Evaluation of New Bisacridine Derivatives for Dual Binding of G-Quadruplex and i-Motif in Regulating Oncogene c-myc Expression” (J Med Chem, 2020)
Active and inactive are the calls of the source. The calls are words filed in the database; no cut-off is given here.

Key:
[1] = Drug uptake in human SiHa cells; format: ADME, cell-based
[2] = Stabilization of 5'-FAM/3'-TAMRA labeled c-myc promoter i-motif DNA FPy33T (unknown origin) assessed as change in melting temperature at 1 uM by FRET assay (reference value: 53.2 degreeC)
Summary of the method: (§1)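 FRET melting of dual FAM/TAMRA-labelled FPy33T annealed in 1× BPES (30 mM potassium phosphate, 1 mM EDTA, 100 mM KCl), pH 5.5. Final 0.2 µM DNA with or without ligand. Excitation 470 nm, emission 530 nm, read every 1 °C over 37–99 °C. ΔTm taken against DNA alone.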

[3] = molecular target: Quadruplex DNA; test: Binding affinity to 5'-biotin labeled c-myc promoter G-quadruplex DNA Pu27 (unknown origin) by surface plasmon resonance method; format: nucleic-acid assay
Summary of the method: (§2)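 SPR: 5'-biotin DNA diluted to 1 μM and captured (1000 RU) on a sensor chip, with a blank cell as reference. Running buffers: Py33 in 20 mM MES pH 5.8, 100 mM KCl, 0.05% Tween-20; Pu27 and duplex in 50 mM Tris-HCl pH 7.4, 100 mM KCl. Six ligand concentrations serially diluted from DMSO stock. Association 260 s, dissociation 300 s at 25 °C; NaOH regeneration; blank sensorgrams subtracted.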

[4] = Binding affinity to 5'-biotin labeled c-myc promoter i-motif DNA Py33 (unknown origin) by surface plasmon resonance method; summary of the method: as §2
[5] = Stabilization of c-myc promoter i-motif DNA Py33 (unknown origin) assessed as reduction in appearance of random coil confirmation at pH 5.5 by CD spectroscopy
Summary of the method: (§3)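 Py33 at 1 µM in 1× BPES pH 5.5 (pH 6.8 random-coil reference), with or without ligand. Annealed at 95 °C for 5 min, cooled, kept at 4 °C overnight. CD spectra in a 4 mm cuvette over 230–350 nm, three scans averaged, buffer-corrected; peaks followed at 288 and 260 nm.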

[6] = system: Quadruplex DNA; test: Stabilization of 5'-FAM/3'-TAMRA labeled c-myc promoter G-quadruplex DNA FPu22T (unknown origin) assessed as change in melting temperature at 1 uM by FRET assay (reference value: 66.5 degreeC); format: nucleic-acid assay
Summary of the method: (§4)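 FRET melting of dual FAM/TAMRA-labelled FPu22T annealed in 10 mM Tris-HCl pH 7.4 with KCl. Final 0.2 µM DNA with or without ligand. Excitation 470 nm, emission 530 nm, read every 1 °C over 37–99 °C on a real-time PCR cycler. ΔTm = Tm(DNA+ligand) − Tm(DNA).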

[7] = Stabilization of c-myc promoter i-motif DNA Py33 (unknown origin) assessed as decrease in positive peak intensity at pH 5.5 measured at 288 nanometer by CD spectroscopy; summary of the method: as §3
[8] = Stabilization of c-myc promoter i-motif DNA Py33 (unknown origin) assessed as increase in slower migration band incubated overnight by silver staining based PAGE analysis
Summary of the method: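 Py33 (3 µM) co-annealed with increasing ligand in 1× BPES pH 6.8 at 95 °C for 5 min, cooled, held at 4 °C overnight. Run on native 20% acrylamide in 1× TBE at 140 V for 5 h at 5 °C, then silver-stained.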

[9] = system: Quadruplex DNA; test: Stabilization of c-myc promoter G-quadruplex DNA Pu27 (unknown origin) assessed as effect on melting temperature at 5 uM by CD spectroscopy; format: nucleic-acid assay
Summary of the method: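 CD melting: Pu27 diluted to 1 µM in 10 mM Tris-HCl, 5 mM KCl, pH 7.4, with or without ligand. Annealed at 95 °C for 5 min, slowly cooled, then heated at 1 °C/min while monitoring 260 nm. Tm obtained by curve fitting.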

[10] = Stabilization of c-myc promoter i-motif DNA Py33 (unknown origin) assessed as effect on melting temperature at 5 uM by CD spectroscopy
Summary of the method: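 CD melting: Py33 at 1 µM in 1× BPES pH 6.4, with or without ligand. Annealed at 95 °C for 5 min, slowly cooled, then heated at 1 °C/min while monitoring 260 nm. Tm obtained by curve fitting.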

[11] = Stabilization of 5'-FAM/3'-TAMRA labeled hairpin DNA F10T (unknown origin) assessed as change in melting temperature at 1 uM by FRET assay (reference value: 59.1 degreeC)
[12] = Stabilization of c-myc promoter i-motif DNA Py33 (unknown origin) assessed as decrease in negative peak intensity at pH 5.5 measured at 260 nanometer by CD spectroscopy; summary of the method: as §3
[13] = molecular target: dsDNA; test: Binding affinity to 5'-biotin labeled duplex DNA (unknown origin) by surface plasmon resonance method; format: nucleic-acid assay; summary of the method: as §2
[14] = system: Quadruplex DNA; test: Stabilization of 5'-FAM/3'-TAMRA labeled c-myc promoter G-quadruplex DNA FPu22T (unknown origin) assessed as change in melting temperature at 5 uM by FRET assay (reference value: 66.5 degreeC); format: nucleic-acid assay; summary of the method: as §4
[15] = Stabilization of 5'-FAM/3'-TAMRA labeled c-myc promoter i-motif DNA FPy33T (unknown origin) assessed as change in melting temperature at 5 uM by FRET assay (reference value: 53.2 degreeC); summary of the method: as §1
[16] = Stabilization of 5'-FAM/3'-TAMRA labeled hairpin DNA F10T (unknown origin) assessed as change in melting temperature at 5 uM by FRET assay
[17] = system: Quadruplex DNA; test: Binding affinity to c-myc promoter G-quadruplex/i-motif in human SiHa cells assessed as reduction in c-myc expression at 2.5 uM incubated for 24 hrs by Western blot analysis; format: cell-based; parameters: scale not given: the % may be the effect or the level left
Summary of the method: (§5)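 SiHa cells treated 24 h at 0, 0.625, 1.25 and 2.5 μM, then lysed in buffer with 1 mM PMSF. Protein measured by BCA, equal loads run on 8% gel and blotted to PVDF. Probed with anti-c-MYC and anti-β-actin (loading control), HRP anti-rabbit secondary, chemiluminescence read-out.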

[18] = system: Quadruplex DNA; test: Binding affinity to c-myc promoter G-quadruplex/i-motif in human SiHa cells assessed as reduction in c-myc mRNA level incubated for 24 hrs by qRT-PCR analysis; format: cell-based; settings: dose microM 0.625-2.5, time 24.0 hrs
Summary of the method: (§6)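 SiHa cells at 0, 0.625, 1.25 and 2.5 μM for 24 h; DMSO control. Total RNA extracted with TRIzol. 1.5 μg RNA reverse-transcribed with oligo dT18 and M-MLV (42 °C 60 min). PCR of 30 cycles (95/58/72 °C), products run on 1.2% agarose. β-actin as internal control; three repeats.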

[19] = system: Quadruplex DNA; test: Stabilization of c-myc promoter G-quadruplex DNA Pu27 (unknown origin) in pH 7.4 Tris-HCl buffer by CD spectroscopy; format: nucleic-acid assay
Summary of the method: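 Pu27 at 1 µM in 10 mM Tris-HCl pH 7.4, with or without ligand. Annealed at 95 °C for 5 min, cooled to room temperature, stored at 4 °C overnight. CD spectra taken in a 4 mm cuvette over 230–350 nm, three scans averaged, smoothed and buffer-baseline corrected.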

[20] = system: Quadruplex DNA; test: Binding affinity to c-myc promoter G-quadruplex/i-motif in human SiHa cells assessed as reduction in c-myc expression at 1.25 uM incubated for 24 hrs by Western blot analysis; format: cell-based; parameters: scale not given: the % may be the effect or the level left; summary of the method: as §5
[21] = system: Quadruplex DNA; test: Binding affinity to c-myc promoter G-quadruplex/i-motif in human SiHa cells assessed as reduction in c-myc mRNA level at 1.25 uM incubated for 24 hrs by qRT-PCR analysis; format: cell-based; parameters: scale not given: the % may be the effect or the level left; summary of the method: as §6
[22] = system: Quadruplex DNA; test: Binding affinity to c-myc promoter G-quadruplex/i-motif in human SiHa cells assessed as reduction in c-myc mRNA level at 5 uM incubated for 24 hrs by qRT-PCR analysis; format: cell-based; parameters: scale not given: the % may be the effect or the level left
[23] = system: HCT-116; test: Antiproliferative activity against human HCT-116 cells after 48 hrs by MTT assay; format: functional, cell-based; settings: HCT-116, 48 h
Summary of the method: (§7)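 Cells seeded at 5.0×10^3 per well, pre-incubated 12 h at 37 °C, 5% CO2, then exposed to compounds for 48 h; DMSO-only control. MTT (2.5 mg/mL) added for 4 h, formazan dissolved in DMSO, absorbance at 570 nm. Each dose tested in triplicate; IC50 from percentage survival relative to negative control.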

[24] = system: Quadruplex DNA; test: Binding affinity to c-myc promoter G-quadruplex/i-motif in human SiHa cells assessed as reduction in c-myc expression incubated for 24 hrs by Western blot analysis; format: cell-based; summary of the method: as §5
[25] = system: U2OS; test: Antiproliferative activity against human U2OS cells after 48 hrs by MTT assay; format: functional, cell-based; summary of the method: as §7
[26] = system: A549; test: Antiproliferative activity against human A549 cells after 48 hrs by MTT assay; format: functional, cell-based; settings: A549, 48 h; summary of the method: as §7
[27] = system: Quadruplex DNA; test: Binding affinity to c-myc promoter G-quadruplex/i-motif in human SiHa cells assessed as reduction in c-myc expression at 5 uM incubated for 24 hrs by Western blot analysis; format: cell-based; parameters: scale not given: the % may be the effect or the level left
[28] = system: Quadruplex DNA; test: Binding affinity to c-myc promoter G-quadruplex/i-motif in human SiHa cells assessed as reduction in c-myc mRNA level at 2.5 uM incubated for 24 hrs by qRT-PCR analysis; format: cell-based; parameters: scale not given: the % may be the effect or the level left; summary of the method: as §6
[29] = system: SiHa; test: Antiproliferative activity against human SiHa cells after 48 hrs by MTT assay; format: functional, cell-based; summary of the method: as §7
[30] = system: Quadruplex DNA; test: Binding affinity to c-myc wild-type promoter G-quadruplex/i-motif (unknown origin) expressed in human SiHa cells assessed as reduction in c-myc transcription by measuring decrease in ratio of renilla/firefly luciferase activity at 1/3 IC50 after 48 hrs by dual-luciferase reporter assay; format: cell-based
Summary of the method: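 SiHa cells transfected with 200 ng psiCHECK2 plasmid carrying wild-type, mutant or deleted c-myc promoter. Compounds added 8 h after transfection, then incubated 48 h at 37 °C. Cells washed with ice-cold PBS; Renilla/firefly activity ratio read by dual-luciferase assay.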

[31] = system: HeLa; test: Antiproliferative activity against human Hela cells after 48 hrs by MTT assay; format: functional, cell-based; summary of the method: as §7
[32] = system: Huh-7; test: Antiproliferative activity against human Huh-7 cells after 48 hrs by MTT assay; format: functional, cell-based; settings: Huh-7, 48 h; summary of the method: as §7
[33] = system: A-375; test: Antiproliferative activity against human A-375 cells after 48 hrs by MTT assay; format: functional, cell-based; settings: A-375, 48 h; summary of the method: as §7
[34] = system: ssDNA; test: Binding affinity to 5'-biotin labeled single-stranded DNA Py33 (unknown origin) at <=50 uM by surface plasmon resonance method; format: nucleic-acid assay

| Drug uptake [1] | ΔTm [2] | Kd [3] | Kd [4] | ΔTm [6] | Activity [9] | Activity [10] | ΔTm [11] | Kd [13] | ΔTm [14] | ΔTm [15] | ΔTm [16] | IC50 [23] | IC50 [25] | IC50 [26] | IC50 [31] | IC50 [32] | IC50 [33] | SMILES | IC50 [29] | other results |
| --- | --- | --- | --- | --- | --- | --- | --- | --- | --- | --- | --- | --- | --- | --- | --- | --- | --- | --- | --- | --- |
| Not Active | 24.3 °C | 2.7 µM | 1 µM | 17.1 °C | Active | Active | 2.8 °C | 21.7 µM |  |  |  |  |  |  |  |  |  | Cc1ccc2nc3ccc(C(=O)NCCCN(C)C)cc3c(NCCCNCCNCCCNc3c4cc(C)ccc4nc4ccc(C(=O)NCCCN(C)C)cc34)c2c1 |  | Activity [5]: Active; Activity [7]: Active; Activity [8]: Dose-dependent effect; Activity [12]: Active |
|  |  |  |  |  |  |  |  |  | 6.2 °C | 16 °C | 2.5 °C |  |  |  |  |  |  | Cc1ccc2nc3ccc(C)cc3c(NCCNCCNc3c4cc(C)ccc4nc4ccc(C)cc34)c2c1 |  |  |
|  | 2.7 °C |  |  | 6.2 °C |  |  | 4.1 °C | 13.1 µM | 8.3 °C | 10 °C | 6.8 °C |  |  |  |  |  |  | Cc1ccc2nc3ccc(C)cc3c(NCCN(C)C)c2c1 |  |  |
| Active | 1 °C | 3.6 µM | 26.2 µM | 13.5 °C | Active | inactive | 2.3 °C | 22.1 µM |  |  |  | 2.12 µM | 1.23 µM | 2.26 µM | 1.36 µM | 1.95 µM | 1.75 µM | Cc1ccc2nc3ccc(C)cc3c(NCCOCCOCCNc3c4cc(C)ccc4nc4ccc(C)cc34)c2c1 | 0.56 µM | Activity [17]: 42.2%; Activity [18]: Dose-dependent effect; Activity [19]: Active; Activity [20]: 25.3%; Activity [21]: 32.6%; Activity [22]: 79.8%; Activity [24]: Dose-dependent effect; Activity [27]: 62.3%; Activity [28]: 55.8%; Activity [30]: Active |
|  | 0.7 °C | 4.7 µM | 12.3 µM | 15.2 °C |  |  | 2.5 °C | 6.5 µM |  |  |  | 11.1 µM | 5.48 µM | 9.79 µM | 13.8 µM | 20 µM | 6.85 µM | c1ccc2c(NCCNCCNc3c4ccccc4nc4ccccc34)c3ccccc3nc2c1 | 12 µM | Activity [34]: inactive |
